Screens: PubChem BioAssay, The Scripps Research Institute Molecular Screening Center
UHRF1 MBD2 ctr = human UHRF1 methylated DNA binding inhibitors; UHRF1 binding to methylated oligo, TR-FRET; inhibition, % at 4.4 µM; 370,000 compounds, 0.75% hits; in the data active = inhibition above about 21%;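 also: UHRF1 SRA domain binding a hemimethylated CpG hairpin DNA probe; 0% = median of test compound wells and 100% = reference inhibitor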
MBD2 inh = inhibitors of human MBD2 binding to methylated oligonucleotide; TR-FRET; inhibition, % at 4.4 µM; 370,000 compounds, 0.31% hits; AID 686964; Q9UBB5; in the data active = inhibition above about 13%
PRMT1 FP inh = blocks human protein arginine methyltransferase 1; recombinant PRMT1, activity-based probe fluorescence polarization; inhibition, % at 2.79 µM; 370,000 compounds, 1.3% hits;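 active = inhibition above about 21% made by adding two undisclosed values, limit read from the data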
Target sequence (Q99873 whole entry, looked up): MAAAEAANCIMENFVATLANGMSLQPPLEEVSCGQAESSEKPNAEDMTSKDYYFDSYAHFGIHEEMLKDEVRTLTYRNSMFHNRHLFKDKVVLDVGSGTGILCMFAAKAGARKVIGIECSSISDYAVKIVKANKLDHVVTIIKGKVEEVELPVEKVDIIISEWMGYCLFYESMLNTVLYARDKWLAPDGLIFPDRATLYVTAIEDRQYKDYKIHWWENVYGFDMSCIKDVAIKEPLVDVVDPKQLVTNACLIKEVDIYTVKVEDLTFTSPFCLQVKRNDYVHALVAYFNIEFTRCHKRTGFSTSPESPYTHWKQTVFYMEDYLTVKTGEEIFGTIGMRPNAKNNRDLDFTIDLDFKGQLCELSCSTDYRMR
ABHD5-PLIN5 inh = inhibitors of human ABHD5-perilipin-5 interaction. Split G. princeps luciferase complementation, luminescence, 4 h. inhibition, % at 4 µM. 360,000 compounds, 0.78% hits;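 active = inhibition above the mean inhibition across every tested compound plus 3 SD, cut at about 22% in these data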;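 also: 0% = DMSO only wells and the 100% control is not disclosed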
RBBP9 inhibitor = human RBBP9 hydrolase inhibition; AID 1515; recombinant RBBP9, FP-Rh probe fluorescence polarization; 220,000 compounds, 0.2% hits; O75884; inhibition, % at 7.94 µM;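 active = inhibition above the campaign mean of all tested compounds plus 3 SD, cut at about 14% in these data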;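 also: plate controls were DMSO wells with RBBP9 for no effect and wells lacking RBBP9 protein for full effect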
Target sequence (O75884 whole entry, looked up): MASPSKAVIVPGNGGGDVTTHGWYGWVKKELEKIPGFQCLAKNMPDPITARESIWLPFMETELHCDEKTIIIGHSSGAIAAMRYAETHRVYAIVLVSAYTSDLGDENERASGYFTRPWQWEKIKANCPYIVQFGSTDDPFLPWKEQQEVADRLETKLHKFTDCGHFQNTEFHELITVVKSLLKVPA
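Test system: recombinant human RBBP9. Quantity: 2.5 µM RBBP9 dispensing solution, before mixing. Detection: FP readout at 525/598 nm. Reagent: Serine-hydrolase probe FP-Rh, 375 nM pre-mixing. Measure: % inhibition. Control set: DMSO-treated enzyme wells and wells lacking RBBP9. Buffer or medium: Tris-NaCl-Pluronic buffer, pH 8.0. Times: preincubation 30 min plus labeling 45 min at 25 °C.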
LEDGF integ inh = blocks HIV-1 LEDGF/p75-dependent DNA integration; TR-FRET IN-LEDGF/p75 DNA integration, Eu/Cy5; inhibition, % at 3.7 µM; 370,000 compounds, 0.64% hits; AID 743269;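 active = inhibition above the screen-wide mean plus 3 SD, cut at about 13% in these data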;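 also: signal is the Cy5 over europium emission ratio at 671 and 618 nm; 0% = plate median of compound wells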
IN multimer up = activates HIV-1 integrase multimerization in LEDGF counter-screen | activation, % at 7.7 µM | shares compounds with LEDGF integ inh | TR-FRET HIV-1 integrase multimerization, biochemical | 2,000 compounds, 17% hits; in the data active = activation above about 8.9%
TRFRET interf = optically interferes with TR-FRET readout in LEDGF counter-screen | shares compounds with LEDGF integ inh | TR-FRET optical interference counterscreen, HIV-1 IN multimerization | inhibition, % at 7.7 µM | 2,000 tested, under 10 active | AID 1053135;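 active = inhibition above the mean over all tested compounds plus 3 SD, which no compound reached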;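 also: 0% = integrase with antibodies and DMSO and 100% = antibodies without integrase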
LEDGF integ conf = confirmation of HIV-1 LEDGF/p75-dependent integration inhibitors; shares compounds with LEDGF integ inh; TR-FRET LEDGF/p75-dependent HIV-1 integration, biochemical; inhibition, % at 3.7 µM; 2,000 compounds, 36% hits; AID 1053136; in the data active = inhibition above about 14%
* marks the source's active call; other numbers are inactive results; nt = not tested or not shown. In the library only some 3.1% were active in any assay of this set; here they are far more common.

SMILES | UHRF1 MBD2 ctr | MBD2 inh | PRMT1 FP inh | ABHD5-PLIN5 inh | RBBP9 inhibitor | LEDGF integ inh | IN multimer up | TRFRET interf | LEDGF integ conf
O=C(NC1CCCC1)C(c1cccnc1)N(Cc1ccc(F)cc1)C(=O)c1csnn1 (stereo not drawn) | 0 | 1 | -1 | -1 | nt | 21* | 0 | -2 | -6
CCCCc1c(-c2ccccc2OC)ncn1Cc1c(Cl)cccc1Cl | -1 | -2 | 5 | nt | nt | 0 | nt | nt | nt
COc1ccc(CN2C(C(=O)NCC(C)C)CSCCS2(=O)=O)cc1 (stereo not drawn) | 0 | -1 | 0 | nt | nt | 4 | nt | nt | nt
Oc1ccc(N=Cc2ccc(OCc3ccccc3)cc2)cc1 | 8 | -3 | 36* | -2 | 1 | 34* | 22* | -78 | 35*
CCc1nnn2c1Cn1c3ccccc3c(=O)n1[C@@H](C)C2 | 1 | -4 | 1 | nt | nt | -2 | nt | nt | nt
COC(=O)C1CN(Cc2ccc(F)cc2)CCS(=O)(=O)N1Cc1ccc(C)cc1 (stereo not drawn) | 0 | -6 | -5 | nt | nt | 3 | nt | nt | nt
Cc1cccnc1NC(=O)C1CCN(S(=O)(=O)c2c(C)noc2/C=C/c2ccco2)CC1 | -2 | 1 | 3 | 6 | -8 | 24* | 0 | -2 | -11
Cc1cc(O)c(CN(C)C)c2c1C(=O)/C(=C/c1ccco1)O2 | 16 | 6 | 13 | 12 | nt | 26* | 11* | -41 | 24*
C(=C\n1nnc2ccccc21)/c1ccc[nH]1 | 7 | 7 | 18 | 11 | nt | 27* | 4 | -22 | 37*
Cc1ccc(S(=O)(=O)NCC(=O)OC(C)C(=O)c2ccccc2)cc1 (stereo not drawn) | -4 | -4 | -1 | -1 | nt | 23* | 0 | -1 | -3
COc1ccc(CN2CN3Cc4cc(OC)ccc4C3CS2(=O)=O)cc1 (stereo not drawn) | -1 | -2 | 2 | nt | nt | -4 | nt | nt | nt
Cc1occc1-c1nnc(SCC(=O)Nc2ccccn2)n1-c1ccccc1 | -1 | -5 | -1 | nt | nt | 2 | nt | nt | nt
Clc1cccc(Oc2cnns2)c1Cl | 3 | 1 | -3 | -3 | -10 | 17* | 2 | -7 | -5
Cc1ccc(C(=O)Nc2c(-c3ccc(Cl)cc3)[nH][nH]c2=O)cc1 | 4 | 2 | 2 | -17 | nt | 14* | 4 | -12 | 1
CCn1c2ccccc2c2cc(NC(=O)COC(=O)c3cc(F)ccc3C)ccc21 | 1 | 2 | -2 | nt | nt | 0 | nt | nt | nt
Cc1cc(NC(=O)CC#N)n(-c2ccccc2)n1 | 0 | 0 | 0 | -1 | -4 | 16* | -2 | 10 | -6
COc1cccc(/C=C2\CC3(OC(=O)c4ccccc4)CCCN2C3)c1 (stereo not drawn) | 3 | -3 | -4 | nt | nt | 0 | nt | nt | nt
CCS(=O)(=O)N1CCC(C(=O)Oc2ccccc2OC)CC1 | -1 | -7 | 2 | -8 | nt | 22* | 1 | -5 | 2
C[C@@H]1CCCN1c1cccc2c1S(=O)(=O)N(C1CC1)CCCO2 | 5 | 1 | 5 | nt | nt | -4 | nt | nt | nt
O=C(Cn1nnc(-c2ccncc2)n1)Nc1ccc(Cl)cc1 | 1 | -1 | -9 | nt | nt | 4 | nt | nt | nt
Cc1cc(SCC(=O)c2ccc(O)c(O)c2)n2nc(C)c(-c3ccccc3)c2n1 | -3 | -1 | 3 | 4 | -6 | 17* | 0 | 2 | 12
CCn1c(=O)n2n(c1=O)[C@]1(C=C(C)C2)CN(Cc2ccc(OC)cc2OC)C(NC(=O)c2ccccc2)=N1 | 3 | 3 | -2 | nt | nt | 3 | nt | nt | nt
Oc1c(N=Nc2ccc(F)cc2)ccc2ccccc12 | 1 | 0 | 1 | -7 | nt | -6 | nt | nt | nt
O=C(NC1CCC1)c1ccc(C#CC2CC2)c[n+]1[O-] | 2 | 8 | -2 | nt | nt | 3 | nt | nt | nt
Cn1ncc([N+](=O)[O-])c1C(=O)Nc1ccc(-c2nc3ccccc3o2)cc1 | -3 | -6 | 1 | 3 | -13 | 35* | 0 | 0 | -8
SMILES | UHRF1 MBD2 ctr | MBD2 inh | PRMT1 FP inh | ABHD5-PLIN5 inh | RBBP9 inhibitor | LEDGF integ inh | IN multimer up | TRFRET interf | LEDGF integ conf
Cc1ccccc1OCC(=O)N/N=C/c1ccc([N+](=O)[O-])o1 | 2 | -2 | 9 | 11 | -7 | 0 | nt | nt | nt
Cc1cccc(NC(=S)N(CCN(C)C)C(C)c2ccccn2)c1 (stereo not drawn) | 2 | 4 | -2 | -3 | 0 | 92* | -2 | 11 | -5
CCCCCCCC(=O)N[C@H]1CC[C@@]23CCCN2C(=O)CCC[C@H]3[C@H]1C | -2 | -8 | -2 | nt | nt | 0 | nt | nt | nt
COC(=O)[C@]12C[C@H](CC(=O)NCc3ccccc3)C(=O)N(Cc3ccccc3)C1=C[C@H](C1CCCC1)O[C@@H]2C | -3 | 3 | 5 | nt | nt | -3 | nt | nt | nt
COc1ccc(CCNC(=O)CSc2ccccc2)cc1OC | 0 | -2 | 0 | -2 | -9 | -1 | nt | nt | nt
OC[C@@H]1CC[C@@H]2O[C@H](CCc3ccc(-c4ccc(F)cc4)cc3)[C@@H](n3cc(C4CC4)nn3)C[C@@H]2O1 | 4 | 4 | 0 | nt | nt | -3 | nt | nt | nt
OC[C@H]1O[C@@H](c2nc(-c3ccc(CN4CCOCC4)cc3)no2)[C@H](O)[C@@H](O)[C@H]1O | 0 | 0 | -5 | 1 | nt | 16* | -1 | 4 | -1
NS(=O)(=O)c1ccc2c(c1)C1C=CCC1C(C1CC=CCC1)N2 (stereo not drawn) | 2 | 5 | 37* | 10 | -1 | 21* | 2 | -8 | 4
CC(=O)N1CCN(C(=O)c2ccc(CNC(=O)c3cccc(Br)c3)cc2)CC1 | -1 | 2 | 1 | nt | nt | 4 | nt | nt | nt
CCN(C[C@H]1N[C@@](Cc2ccccc2)(C(=O)OC)[C@H]2C(=O)N(Cc3ccccc3)C(=O)[C@@H]12)S(=O)(=O)c1ccc(C(F)(F)F)cc1 | 2 | 5 | 2 | -8 | nt | 25* | 0 | -2 | -14
O=[N+]([O-])c1cc(C2Nc3cccc4cccc(c34)N2)ccc1Cl | 1 | 5 | 9 | 2 | -6 | 6 | nt | nt | nt
CC1CCN(C(=O)CCNS(=O)(=O)c2ccc(Br)cc2)CC1 | -1 | -2 | 1 | -10 | nt | 45* | -1 | 4 | -4
COc1ccc2[nH]c(=O)c(CN(C(=O)C(C)C)c3ccccc3OC)cc2c1 | 2 | -6 | 1 | -19 | nt | 19* | 1 | -6 | -15
Nn1cnnc1N/N=C/c1ccccc1C(F)(F)F | 7 | -1 | 0 | -20 | nt | 47* | 2 | -7 | -6
COc1cccc(-c2nnc(NC(=O)CCS(=O)(=O)c3ccc(F)cc3)o2)c1 | -1 | -2 | -3 | -1 | nt | 15* | 5 | -28 | -3
